The text below walks through data of ChEMBL document CHEMBL1146146, “Redesign of aminoglycosides for treatment of human genetic diseases caused by premature stop mutations” (2006).

In experiment [1] the test system is Protocadherin-15 (Homo sapiens), Q96QU1 [R3X]. Nature of the experiment: Effect on human PCDH15 R3X mutation translation level at 30 ug/ml. The method in brief:
(§1)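 In vitro transcription-translation of a reporter plasmid carrying the PCDH15 R3X nonsense mutation (premature UGA C stop), with [35S]methionine and a range of drug concentrations. Products were resolved by SDS-PAGE and quantified by PhosphorImager. Suppression is the 35-kDa product as a share of total (35 + 25 kDa) protein. Translation level is total protein at each concentration relative to the drug-free reaction. Values are means of ≥3 independent experiments; sulfate salts were tested.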
Target sequence in this assay (Q96QU1 other isoform, or with tags, fused parts or gaps): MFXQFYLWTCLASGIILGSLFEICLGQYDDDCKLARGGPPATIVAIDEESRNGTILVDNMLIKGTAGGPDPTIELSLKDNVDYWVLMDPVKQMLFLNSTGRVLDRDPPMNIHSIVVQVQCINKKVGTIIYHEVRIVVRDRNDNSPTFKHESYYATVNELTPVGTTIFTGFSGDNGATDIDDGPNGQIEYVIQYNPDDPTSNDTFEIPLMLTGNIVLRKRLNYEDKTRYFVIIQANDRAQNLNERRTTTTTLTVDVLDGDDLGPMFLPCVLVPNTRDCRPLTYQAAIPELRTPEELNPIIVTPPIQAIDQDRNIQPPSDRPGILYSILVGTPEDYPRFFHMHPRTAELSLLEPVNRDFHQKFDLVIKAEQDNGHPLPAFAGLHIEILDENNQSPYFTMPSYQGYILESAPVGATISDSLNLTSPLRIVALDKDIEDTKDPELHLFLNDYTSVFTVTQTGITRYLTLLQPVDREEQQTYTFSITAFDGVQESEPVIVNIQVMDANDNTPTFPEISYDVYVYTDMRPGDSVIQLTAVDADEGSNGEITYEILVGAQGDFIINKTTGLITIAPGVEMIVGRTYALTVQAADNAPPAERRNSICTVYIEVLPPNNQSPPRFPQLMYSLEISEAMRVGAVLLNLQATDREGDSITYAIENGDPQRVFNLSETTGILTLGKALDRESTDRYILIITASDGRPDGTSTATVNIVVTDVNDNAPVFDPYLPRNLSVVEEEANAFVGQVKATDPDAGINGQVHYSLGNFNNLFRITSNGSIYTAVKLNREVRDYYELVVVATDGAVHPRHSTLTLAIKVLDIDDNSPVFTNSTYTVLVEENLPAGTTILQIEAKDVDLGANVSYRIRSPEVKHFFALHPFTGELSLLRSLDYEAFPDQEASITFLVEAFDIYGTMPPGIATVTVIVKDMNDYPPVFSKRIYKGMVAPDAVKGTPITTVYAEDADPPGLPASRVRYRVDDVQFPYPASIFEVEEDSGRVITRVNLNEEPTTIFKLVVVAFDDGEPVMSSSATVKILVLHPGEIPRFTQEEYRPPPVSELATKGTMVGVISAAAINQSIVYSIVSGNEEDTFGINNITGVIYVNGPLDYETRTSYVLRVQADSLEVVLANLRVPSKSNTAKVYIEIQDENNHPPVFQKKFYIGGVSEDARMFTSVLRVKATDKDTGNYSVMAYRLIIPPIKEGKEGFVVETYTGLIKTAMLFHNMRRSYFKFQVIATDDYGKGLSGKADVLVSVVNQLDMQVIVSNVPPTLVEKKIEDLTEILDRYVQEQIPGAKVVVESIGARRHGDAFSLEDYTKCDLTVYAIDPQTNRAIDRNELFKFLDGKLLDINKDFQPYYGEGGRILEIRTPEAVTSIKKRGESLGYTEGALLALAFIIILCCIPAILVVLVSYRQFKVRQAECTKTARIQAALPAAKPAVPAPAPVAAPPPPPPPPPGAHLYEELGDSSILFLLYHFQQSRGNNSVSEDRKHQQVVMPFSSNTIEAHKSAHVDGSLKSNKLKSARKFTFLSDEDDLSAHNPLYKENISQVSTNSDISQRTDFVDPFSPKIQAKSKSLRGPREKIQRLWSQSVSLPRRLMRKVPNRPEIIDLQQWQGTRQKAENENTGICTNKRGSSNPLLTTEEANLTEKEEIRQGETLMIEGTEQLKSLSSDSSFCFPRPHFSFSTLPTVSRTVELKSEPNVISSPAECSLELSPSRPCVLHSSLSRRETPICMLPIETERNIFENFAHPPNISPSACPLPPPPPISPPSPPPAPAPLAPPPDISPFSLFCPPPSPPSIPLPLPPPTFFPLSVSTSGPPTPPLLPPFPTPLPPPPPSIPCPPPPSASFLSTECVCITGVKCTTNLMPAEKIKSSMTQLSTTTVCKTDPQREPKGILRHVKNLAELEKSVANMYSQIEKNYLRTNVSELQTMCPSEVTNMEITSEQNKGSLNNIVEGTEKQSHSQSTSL

Experiment [2] has the same test system. Nature of the experiment: Suppression of human PCDH15 R3X mutation at 30 ug/ml. The method in brief: as §1
Target sequence in this assay (Q96QU1 other isoform, or with tags, fused parts or gaps): as above
In experiment [3] the test system is Bacillus subtilis. Nature of the experiment: Antibacterial activity against Bacillus subtilis ATCC 6633 at 30 ug/ml. The class given is functional, organism-based.
The subject of experiment [4] is Escherichia coli. Kind of experiment: Antibacterial activity against Escherichia coli ATCC 25922 at 30 ug/ml. The format is functional, organism-based.
Experiment [5] concerns Protocadherin-15 (Homo sapiens), Q96QU1 [R3X]. Kind of experiment: Suppression of human PCDH15 R3X mutation at 80 ug/ml. The gist of the method:
as §1

The test system of experiment [6] is Escherichia coli. Nature of the experiment: Antibacterial activity against Escherichia coli ATCC 25922 at 80 ug/ml. The format is functional.
Experiment [7] deals with Bacillus subtilis. Nature of the experiment: Antibacterial activity against Bacillus subtilis ATCC 6633 at 80 ug/ml. The class given is functional.
Experiment [8] concerns Protocadherin-15 (Homo sapiens), Q96QU1 [R3X]. Kind of experiment: Effect on human PCDH15 R3X mutation translation level at 80 ug/ml. The gist of the method:
as §1

Experiment [9] deals with Escherichia coli. Kind of experiment: Antibacterial activity against Escherichia coli ATCC 25922 at 40 ug/ml. The format is functional.
Experiment [10] concerns Protocadherin-15 (Homo sapiens), Q96QU1 [R3X]. Kind of experiment: Suppression of human PCDH15 R3X mutation at 40 ug/ml. The method in brief: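 The PCDH15 R3X (UGA C) reporter is coupled-transcribed and translated in vitro in the presence of [35S]methionine, then run on SDS–PAGE with PhosphorImager quantification. Suppression is the fraction of the 35-kDa read-through product out of total protein (35-kDa plus 25-kDa truncated product). Values are averages of at least three independent experiments.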

Experiment [11] has the same test system. Nature of the experiment: Effect on human PCDH15 R3X mutation translation level at 40 ug/ml. The method in brief: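 Reporter plasmid carrying the PCDH15 R3X nonsense mutation (premature UGA C stop codon) is transcribed and translated in vitro with [35S]methionine and drug added. Products are resolved by SDS–PAGE and quantified by PhosphorImager. Translation level is total protein (35 + 25 kDa) at each drug concentration relative to total protein without drug. Values are means of at least three independent experiments.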

In experiment [12] the test system is Bacillus subtilis. Nature of the experiment: Antibacterial activity against Bacillus subtilis ATCC 6633 at 40 ug/ml. The format is functional.
Experiment [13] has as its system Protocadherin-15 (Homo sapiens), Q96QU1 [R3X]. Kind of experiment: Effect on human PCDH15 R3X mutation translation level at 160 ug/ml. The gist of the method: as §1
Experiment [14] deals with Escherichia coli. Nature of the experiment: Antibacterial activity against Escherichia coli ATCC 25922 at 160 ug/ml. The class given is functional.
Experiment [15] relates to Bacillus subtilis. Nature of the experiment: Antibacterial activity against Bacillus subtilis ATCC 6633 at 160 ug/ml. The format is functional.
Experiment [16] relates to Protocadherin-15 (Homo sapiens), Q96QU1 [R3X]. Kind of experiment: Suppression of human PCDH15 R3X mutation at 160 ug/ml. The gist of the method: as §1

As a reminder, the MIC is the smallest concentration in the dilution series that meets the test's criterion for growth inhibition. A higher MIC goes with weaker potency. Turning to GENTAMICIN SULFATE, the Activity in experiment [1] is 40%; in experiment [2] it was 49%. Further, the MIC against Bacillus subtilis [3] is below 0.5 µg/mL; against Escherichia coli [4], 4 µg/mL.
With `NC[C@H]1O[C@@H](O[C@@H]2[C@@H](O)[C@H](N)C[C@H](N)[C@H]2O[C@H]2O[C@H](CO)[C@@H](O)[C@H](O)[C@H]2N)[C@H](O)[C@@H]1O.O=S(=O)(O)O`, the Activity in experiment [5] was determined as 21%; in [8], 72%. The MIC in the experiment on Escherichia coli [6] was above 512 µg/mL; against Bacillus subtilis [7], 48 µg/mL.
For `N[C@H]1[C@@H](O[C@H]2[C@H](O)[C@@H](O)[C@H](N)C[C@@H]2N)O[C@H](CO)[C@@H](O)[C@@H]1O.O=S(=O)(O)O` [PAROMAMINE SULFATE] the same measures were 6.2%, 74%, 512 µg/mL and 128 µg/mL.
Consider `N[C@H]1[C@@H](O[C@H]2[C@H](O[C@@H]3O[C@H](CO)[C@@H](O)[C@H]3O)[C@@H](O)[C@H](N)C[C@@H]2N)O[C@H](CO)[C@@H](O)[C@@H]1O.O=S(=O)(O)O`, for which the Activity in experiment [5] is 1.3%; in experiment [8], 100%. In addition, the MIC with Escherichia coli [6] is 256 µg/mL; in the experiment with Bacillus subtilis [7], 64 µg/mL.
The corresponding values for `N[C@H]1[C@@H](O[C@H]2[C@H](O)[C@@H](O)[C@H](N)C[C@@H]2N)O[C@H](CO)[C@@H](O)[C@H]1N.O=S(=O)(O)O` are 2%, 71%, 192 µg/mL and 48 µg/mL.
As to `NC[C@@H]1O[C@H](O[C@@H]2[C@@H](O)[C@H](O[C@H]3O[C@H](CO)[C@@H](O)[C@H](O)[C@H]3N)[C@@H](N)C[C@H]2N)[C@@H](O)[C@H]1O.O=S(=O)(O)O`, the Activity in experiment [5] was found to be 4.4%; in experiment [8], 75%. Also, the MIC was above 512 µg/mL against Escherichia coli [6] and 192 µg/mL in the experiment with Bacillus subtilis [7].
Take `NC[C@@H]1O[C@H](O[C@H]2[C@@H](O)[C@H](O[C@@H]3[C@@H](O)[C@H](N)C[C@H](N)[C@H]3O[C@H]3O[C@H](CO)[C@@H](O)[C@H](O)[C@H]3N)O[C@@H]2CO)[C@H](N)[C@@H](O)[C@@H]1O.O=S(=O)(O)O` [PAROMOMYCIN SULFATE]: the Activity in [5] came out at 6.2%; in experiment [10], 49%; in experiment [11] it was 40%; in [8], 74%. Further, the minimal inhibitory concentration (MIC) in the experiment with Escherichia coli [6] turned out to be 512 µg/mL; in the experiment on Escherichia coli [9], 12 µg/mL; in the experiment with Bacillus subtilis [7] it was 128 µg/mL; in the experiment with Bacillus subtilis [12], 8 µg/mL.
`N[C@H]1[C@@H](O[C@H]2[C@H](O)[C@@H](O)[C@H](N)C[C@@H]2N)O[C@H](CO)[C@@H](O)[C@@H]1O[C@@H]1O[C@H](CO)[C@@H](O)[C@H]1O.O=S(=O)(O)O`: the Activity in experiment [13] was 82%; in experiment [16] it was below 1%. Moreover, the MIC with Escherichia coli [14] and against Bacillus subtilis [15] was above 512 µg/mL throughout.
With `N[C@H]1[C@@H](O[C@H]2[C@H](O)[C@@H](O[C@H]3O[C@@H](CO)[C@H](O)[C@@H]3O)[C@H](N)C[C@@H]2N)O[C@H](CO)[C@@H](O)[C@@H]1O.O=S(=O)(O)O`, the Activity in [5] was determined as 1.5%; in [8], 74%. Also, the MIC turned out to be 256 µg/mL against Escherichia coli [6] and 96 µg/mL with Bacillus subtilis [7].
For `N[C@H]1[C@@H](O[C@H]2[C@H](O)[C@@H](O)[C@H](N)C[C@@H]2N)O[C@H](CO)[C@@H](O)[C@@H]1OCO[C@@H]1[C@@H](N)[C@@H](O[C@H]2[C@H](O)[C@@H](O)[C@H](N)C[C@@H]2N)O[C@H](CO)[C@H]1O.O=S(=O)(O)O` the same measures were below 1%, 22%, 96 µg/mL and 48 µg/mL.
For `NC[C@H]1O[C@@H](O[C@@H]2[C@@H](N)[C@@H](O[C@H]3[C@H](O)[C@@H](O)[C@H](N)C[C@@H]3N)O[C@H](CO)[C@H]2O)[C@H](O)[C@@H]1O.O=S(=O)(O)O` the same measures were 2.9%, 98%, 192 µg/mL and 48 µg/mL.
